According to ChEMBL document CHEMBL1154777 (J Med Chem, 2009):
Active and inactive are the calls of the source. The rule behind the calls is not given here.

Key:
Mu-type opioid receptor [1] = biological target: T1, Mu-type opioid receptor (Homo sapiens, UniProt P35372); test: Displacement of [3H]DAMGO from human mu opioid receptor expressed in CHO cells after 60 mins by liquid scintillation counting; assay type: cell-based
[2] = biological target: Delta-type opioid receptor (Homo sapiens, UniProt P41143); test: Displacement of [3H]naltrindole from human delta opioid receptor expressed in CHO cells after 3 hrs by liquid scintillation counting; assay type: cell-based
In short: (§1)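 Membranes from CHO cells stably expressing one human opioid receptor, incubated at 25 °C in 50 mM Tris-HCl pH 7.5 with radioligand: [3H]DAMGO 0.25 nM (60 min), [3H]U69,593 1 nM (60 min), [3H]naltrindole 0.2 nM (3 h). […] Filtered on glass fibre (PEI-soaked for kappa), washed, scintillation counted; IC50 by log-probit fit, Ki via Cheng–Prusoff.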

[3] = biological target: T2, Kappa-type opioid receptor (Homo sapiens, UniProt P41145); test: Displacement of [3H]U69593 from human kappa opioid receptor expressed in CHO cells after 60 mins by liquid scintillation counting; assay type: cell-based; in short: as §1
Homo sapiens = species on record: Homo sapiens; test: Selectivity ratio of Ki for human delta opioid receptor to Ki for human kappa opioid receptor
Mu-type opioid receptor [4] = biological target: T1, Mu-type opioid receptor; test: Agonist activity at human mu opioid receptor expressed in CHO cells assessed as stimulation of [35S]GTPgammaS binding; assay type: functional, cell-based
Mu-type opioid receptor [5] = biological target: T1, Mu-type opioid receptor; test: Agonist activity at human mu opioid receptor expressed in CHO cells assessed as maximal stimulation of [35S]GTPgammaS binding relatiev to DAMGO; assay type: functional, cell-based
In short: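 12 concentrations of each compound incubated with CHO cells expressing the mu receptor; [35S]GTPγS binding stimulation measured, maximal stimulation taken as Emax.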

Mu-type opioid receptor [6] = biological target: T1, Mu-type opioid receptor; test: Antagonist activity at human mu opioid receptor expressed in CHO cells assessed as inhibition of DAMGO-stimulated [35S]GTPgammaS binding; assay type: functional, cell-based
[7] = biological target: T2, Kappa-type opioid receptor; test: Agonist activity at human kappa opioid receptor expressed in CHO cells assessed as stimulation of [35S]GTPgammaS binding; assay type: functional, cell-based
In short: (§2)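 Agonist mode: 12 concentrations of each compound incubated with CHO cells expressing the receptor named in the line; agonist-stimulated [35S]GTPγS binding measured.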

[8] = biological target: T2, Kappa-type opioid receptor; test: Agonist activity at human kappa opioid receptor expressed in CHO cells assessed as maximal stimulation of [35S]GTPgammaS binding relatiev to U50488; assay type: functional, cell-based; in short: as §2
[9] = biological target: T2, Kappa-type opioid receptor; test: Antagonist activity at human kappa opioid receptor expressed in CHO cells assessed as inhibition of U50488-stimulated [35S]GTPgammaS binding; assay type: functional, cell-based
[10] = Chemical stability at pH 7.4 buffer assessed as hydrolysis half life; assay type: physicochemical
[11] = Chemical stability assessed as hydrolysis half life in presence of porcine liver esterase; assay type: ADME; conditions: pig, isolated protein
Mu-type opioid receptor [12] = biological target: T1, Mu-type opioid receptor; test: Antagonist activity at human mu opioid receptor expressed in CHO cells assessed as inhibition of DAMGO-stimulated [35S]GTPgammaS binding at 10 uM; assay type: functional, cell-based

T2 sequence (P41145 whole entry): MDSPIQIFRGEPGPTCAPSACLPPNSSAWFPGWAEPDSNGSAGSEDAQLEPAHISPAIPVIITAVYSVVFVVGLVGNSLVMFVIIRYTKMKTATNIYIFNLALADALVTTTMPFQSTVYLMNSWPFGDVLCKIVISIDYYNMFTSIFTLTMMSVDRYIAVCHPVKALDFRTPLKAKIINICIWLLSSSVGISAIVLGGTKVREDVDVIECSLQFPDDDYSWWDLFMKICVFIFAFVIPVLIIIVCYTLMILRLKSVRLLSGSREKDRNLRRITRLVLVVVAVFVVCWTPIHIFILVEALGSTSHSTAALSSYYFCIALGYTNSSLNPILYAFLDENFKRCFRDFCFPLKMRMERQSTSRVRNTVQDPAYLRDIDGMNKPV
Chain of Delta-type opioid receptor (P41143 whole entry): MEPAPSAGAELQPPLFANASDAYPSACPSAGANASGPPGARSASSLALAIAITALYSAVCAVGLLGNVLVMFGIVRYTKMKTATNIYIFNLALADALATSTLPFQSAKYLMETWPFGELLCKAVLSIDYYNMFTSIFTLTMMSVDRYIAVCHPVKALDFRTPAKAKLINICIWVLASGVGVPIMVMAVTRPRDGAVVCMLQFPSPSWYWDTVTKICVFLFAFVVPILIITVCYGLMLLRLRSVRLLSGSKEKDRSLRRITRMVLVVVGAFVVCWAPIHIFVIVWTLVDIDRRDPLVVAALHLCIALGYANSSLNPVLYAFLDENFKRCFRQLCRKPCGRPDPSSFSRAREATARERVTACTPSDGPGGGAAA
T1 sequence (P35372 whole entry): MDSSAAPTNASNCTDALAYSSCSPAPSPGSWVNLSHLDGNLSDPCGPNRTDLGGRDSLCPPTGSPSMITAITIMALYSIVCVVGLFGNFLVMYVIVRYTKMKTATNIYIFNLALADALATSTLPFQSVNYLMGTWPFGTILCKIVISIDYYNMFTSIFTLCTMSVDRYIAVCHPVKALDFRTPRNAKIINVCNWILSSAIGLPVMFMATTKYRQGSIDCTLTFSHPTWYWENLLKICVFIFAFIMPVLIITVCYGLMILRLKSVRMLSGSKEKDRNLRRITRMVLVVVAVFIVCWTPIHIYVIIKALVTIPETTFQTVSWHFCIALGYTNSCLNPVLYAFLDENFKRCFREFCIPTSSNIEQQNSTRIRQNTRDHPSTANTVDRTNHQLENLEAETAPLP

Q: For CC(C)(CCCCCCC(C)(C)C(=O)Oc1ccc2c(c1)[C@@]13CCCC[C@H]1[C@@H](C2)N(CC1CCC1)CC3)C(=O)OCc1ccccc1, which Ki (Mu-type opioid receptor [1]) is on record?
A: Its Ki is 8.6 nM.

Q: What about the Ki [2] of the same compound?
A: Its Ki is 210 nM.

Q: And the Ki [3]?
A: Its Ki is 4.7 nM.

Q: What about the Ratio Ki (Homo sapiens) of the same compound?
A: The Ratio Ki was 45.

Q: For CC(C)(CCCCCCC(C)(C)C(=O)Oc1ccc2c(c1)[C@@]13CCCC[C@H]1[C@@H](C2)N(CC1CCC1)CC3)C(=O)O, which Ki (Mu-type opioid receptor [1]) is on record?
A: Its Ki is 47 nM.

Q: And the Ki [2]?
A: The Ki was 390 nM.

Q: What about the Ki [3] of the same compound?
A: The Ki was 18 nM.

Q: And the Ratio Ki (Homo sapiens)?
A: Its Ratio Ki is 22.

Q: Which Ki (Mu-type opioid receptor [1]) does the source give for CC(C)(CCCCCCC(C)(C)C(=O)Oc1ccc2c(c1)[C@@]13CCCC[C@H]1[C@@H](C2)N(CC1CCC1)CC3)C(=O)Oc1ccc2c(c1)[C@@]13CCCC[C@H]1[C@@H](C2)N(CC1CCC1)CC3 here?
A: The Ki was 0.47 nM.

Q: What about the Ki [2] of the same compound?
A: The Ki was 15 nM.

Q: What about the Ki [3] of the same compound?
A: Its Ki is 0.47 nM.

Q: And the Ratio Ki (Homo sapiens)?
A: The Ratio Ki was 32.

Q: And the EC50 (Mu-type opioid receptor [4])?
A: The EC50 was 11 nM.

Q: And the Emax (Mu-type opioid receptor [5])?
A: The Emax was 40%.

Q: What about the Imax (Mu-type opioid receptor [6]) of the same compound?
A: The Imax was 50%.

Q: What about the IC50 (Mu-type opioid receptor [6]; read-out: IC50) of the same compound?
A: The IC50 was 81 nM.

Q: What about the EC50 [7] of the same compound?
A: Its EC50 is 6.4 nM.

Q: What about the Emax [8] of the same compound?
A: The Emax was 60%.

Q: What about the IC50 [9] of the same compound?
A: The IC50 was “Not Active”.

Q: And the Imax [9]?
A: Its Imax is “inactive”.

Q: What about the t1/2 [10] of the same compound?
A: Its t1/2 is 1.68 h.

Q: And the t1/2 [11]?
A: Its t1/2 is 1.67 h.

Q: With CC(CCCCCCC(C)C(=O)Oc1ccc2c(c1)[C@@]13CCCC[C@H]1[C@@H](C2)N(CC1CCC1)CC3)C(=O)Oc1ccc2c(c1)[C@@]13CCCC[C@H]1[C@@H](C2)N(CC1CCC1)CC3 (stereo partly drawn) as the compound, how does the Ki (Mu-type opioid receptor [1]) read?
A: The Ki was 0.95 nM.

Q: What about the Ki [2] of the same compound?
A: The Ki was 37 nM.

Q: And the Ki [3]?
A: Its Ki is 0.62 nM.

Q: What about the Ratio Ki (Homo sapiens) of the same compound?
A: Its Ratio Ki is 60.

Q: And the EC50 (Mu-type opioid receptor [4])?
A: Its EC50 is 7.1 nM.

Q: And the Emax (Mu-type opioid receptor [5])?
A: Its Emax is 26%.

Q: What about the Imax (Mu-type opioid receptor [6]) of the same compound?
A: The Imax was 50%.

Q: What about the IC50 (Mu-type opioid receptor [6]; read-out: IC50) of the same compound?
A: Its IC50 is 140 nM.

Q: And the EC50 [7]?
A: Its EC50 is 7.3 nM.

Q: And the Emax [8]?
A: Its Emax is 54%.

Q: And the IC50 [9]?
A: Its IC50 is “Not Active”.

Q: What about the Imax [9] of the same compound?
A: Its Imax is “inactive”.

Q: And the t1/2 [10]?
A: Its t1/2 is 1.38 h.

Q: What about the t1/2 [11] of the same compound?
A: The t1/2 was 2.18 h.

Q: Which results are given for COC(=O)C(C)CCCCCCC(C)C(=O)Oc1ccc2c(c1)[C@@]13CCCC[C@H]1[C@@H](C2)N(CC1CCC1)CC3 (stereo partly drawn)?
A: Ki (Mu-type opioid receptor [1]): 1.7 nM; Ki [2]: 42 nM; Ki [3]: 0.94 nM; Ratio Ki (Homo sapiens): 45

Q: With CC(CCCCCCC(C)C(=O)Oc1ccc2c(c1)[C@@]13CCCC[C@H]1[C@@H](C2)N(CC1CCC1)CC3)C(=O)O (stereo partly drawn) as the compound, how does the Ki (Mu-type opioid receptor [1]) read?
A: The Ki was 0.46 nM.

Q: And the Ki [2]?
A: Its Ki is 20 nM.

Q: And the Ki [3]?
A: The Ki was 0.42 nM.

Q: And the Ratio Ki (Homo sapiens)?
A: Its Ratio Ki is 48.

Q: And the EC50 (Mu-type opioid receptor [4])?
A: The EC50 was 13 nM.

Q: And the Emax (Mu-type opioid receptor [5])?
A: Its Emax is 25%.

Q: What about the IC50 (Mu-type opioid receptor [6]; cho) of the same compound?
A: The IC50 was “Not Active”.

Q: And the Imax (Mu-type opioid receptor [12])?
A: The Imax was 48%.

Q: What about the EC50 [7] of the same compound?
A: Its EC50 is 4.9 nM.

Q: What about the Emax [8] of the same compound?
A: Its Emax is 58%.

Q: And the IC50 [9]?
A: Its IC50 is “Not Active”.

Q: And the Imax [9]?
A: Its Imax is “inactive”.

Q: Which Ki (Mu-type opioid receptor [1]) does the source give for O=C(O)CCCCCCCCC(=O)Oc1ccc2c(c1)[C@@]13CCCC[C@H]1[C@@H](C2)N(CC1CCC1)CC3 here?
A: Its Ki is 0.71 nM.

Q: What about the Ki [2] of the same compound?
A: The Ki was 18 nM.

Q: And the Ki [3]?
A: The Ki was 0.29 nM.

Q: What about the EC50 (Mu-type opioid receptor [4]) of the same compound?
A: Its EC50 is 3 nM.

Q: And the Emax (Mu-type opioid receptor [5])?
A: The Emax was 110%.

Q: And the Imax (Mu-type opioid receptor [6])?
A: Its Imax is “inactive”.

Q: And the IC50 (Mu-type opioid receptor [6]; cho)?
A: Its IC50 is “Not Active”.

Q: What about the EC50 [7] of the same compound?
A: Its EC50 is 2.8 nM.

Q: And the Emax [8]?
A: Its Emax is 75%.

Q: What about the IC50 [9] of the same compound?
A: The IC50 was “Not Active”.

Q: And the Imax [9]?
A: Its Imax is “inactive”.

Q: Which results are given for C=CCN1CC[C@]23c4c5ccc(OC(=O)CCCCCCCCC(=O)Oc6ccc7c(c6)[C@@]68CCCC[C@H]6C(C7)N(CC6CCC6)CC8)c4O[C@H]2CCC[C@H]3[C@H]1C5?
A: Ki (Mu-type opioid receptor [1]): 0.43 nM; Ki [2]: 39 nM; Ki [3]: 0.13 nM; Ratio Ki (Homo sapiens): 300; EC50 (Mu-type opioid receptor [4]): 2 nM; Emax (Mu-type opioid receptor [5]): 34%; Imax (Mu-type opioid receptor [6]): 73%; IC50 (Mu-type opioid receptor [6]; read-out: IC50): 25 nM; EC50 [7]: 1.6 nM; Emax [8]: 86%; IC50 [9]: Not Active; Imax [9]: inactive

Q: With CC(CCCCC(C)C(=O)Oc1ccc2c(c1)[C@@]13CCCC[C@H]1[C@@H](C2)N(CC1CCC1)CC3)C(=O)Oc1ccc2c(c1)[C@@]13CCCC[C@H]1[C@@H](C2)N(CC1CCC1)CC3 (stereo partly drawn) as the compound, how does the Ki (Mu-type opioid receptor [1]) read?
A: Its Ki is 2.9 nM.

Q: And the Ki [2]?
A: The Ki was 50 nM.

Q: And the Ki [3]?
A: Its Ki is 2.2 nM.

Q: What about the Ratio Ki (Homo sapiens) of the same compound?
A: Its Ratio Ki is 23.

Q: And the t1/2 [10]?
A: The t1/2 was 3.68 h.

Q: And the t1/2 [11]?
A: Its t1/2 is 1.9 h.

Q: What does the source list for O=C(CCCCCCCCC(=O)Oc1ccc2c(c1)[C@@]13CCCC[C@H]1[C@@H](C2)N(CC1CCC1)CC3)Oc1ccc2c(c1)[C@@]13CCCC[C@H]1[C@@H](C2)N(CC1CCC1)CC3?
A: Ratio Ki (Homo sapiens): 90; Imax (Mu-type opioid receptor [6]): 44%; Emax [8]: 65%; IC50 [9]: Not Active; Imax [9]: inactive; t1/2 [10]: 0.767 h; t1/2 [11]: 1.83 h
